Reference: ChEMBL document CHEMBL1142895, “Discovery of a new insecticide lead by optimizing a target-diverse scaffold: tetrazolinone derivatives” (2007)
The source made the active and inactive calls. The rule behind the calls is not given here.

Legend:
Triticum aestivum [1] = test: Herbicidal activity against Triticum aestivum at 450 g ai/ha in greenhouse in vivo test; type: functional, organism-based
[2] = tested on: Brassica rapa subsp. oleifera; test: Inhibition of stem growth of Brassica campestris at 100 mg/L; type: functional
Procedure, shortened: (§1)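 Seeds of each species were grown in Petri dishes with 10 seeds per dish, at 28 °C, 70–80% RH, 16:8 h light:dark photoperiod and 3000 lx light for 5 days. Root and stem lengths were measured for the 10 seeds and averaged. Each test and its controls were run in three replicates, and the data were given probit analysis.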

Cucumis sativus [3] = test: Herbicidal activity against Cucumis sativus at 450 g ai/ha in greenhouse in vivo test; type: functional, organism-based
Sorghum bicolor [4] = test: Inhibition of root growth of Sorghum bicolor at 100 mg/L; type: functional; procedure, shortened: as §1
Sorghum bicolor [5] = test: Herbicidal activity against Sorghum bicolor at 450 g ai/ha in greenhouse in vivo test; type: functional, organism-based
Cucumis sativus [6] = test: Inhibition of stem growth of Cucumis sativus at 100 mg/L; type: functional; procedure, shortened: as §1
[7] = tested on: Brassica rapa subsp. oleifera; test: Herbicidal activity against Brassica campestris at 450 g ai/ha in greenhouse in vivo test; type: functional, organism-based
Cucumis sativus [8] = test: Inhibition of root growth of Cucumis sativus at 100 mg/L; type: functional; procedure, shortened: as §1
Radish [9] = test: Herbicidal activity against Raphanus sativus at 450 g ai/ha in greenhouse in vivo test; type: functional, organism-based
Echinochloa crus-galli [10] = test: Inhibition of stem growth of Echinochloa crus-galli at 100 mg/L; type: functional; procedure, shortened: as §1
Radish [11] = test: Inhibition of root growth of Raphanus sativus at 100 mg/L; type: functional; procedure, shortened: as §1
Triticum aestivum [12] = test: Inhibition of stem growth of Triticum aestivum at 100 mg/L; type: functional; procedure, shortened: as §1
Sorghum bicolor [13] = test: Inhibition of stem growth of Sorghum bicolor at 100 mg/L; type: functional; procedure, shortened: as §1
Aphis = test: Insecticidal activity against Aphis medicagini at 250 mg/L; type: functional
Procedure, shortened: (§2)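 Groups of 10 of each species were placed in glass Petri dishes and sprayed with test solution using a Potter sprayer. After air-drying, they were held under normal rearing conditions. Mortality at 72 h was taken from the number and size of live larvae relative to untreated controls.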

Tetranychus cinnabarinus = test: Insecticidal activity against Tetranychus cinnabarinus at 250 mg/L; type: functional; procedure, shortened: as §2
Triticum aestivum [14] = test: Inhibition of root growth of Triticum aestivum at 100 mg/L; type: functional; procedure, shortened: as §1
[15] = tested on: Brassica rapa subsp. oleifera; test: Inhibition of root growth of Brassica campestris at 100 mg/L; type: functional; procedure, shortened: as §1
Echinochloa crus-galli [16] = test: Herbicidal activity against Echinochloa crus-galli at 450 g ai/ha in greenhouse in vivo test; type: functional, organism-based
Echinochloa crus-galli [17] = test: Inhibition of root growth of Echinochloa crus-galli at 100 mg/L; type: functional; procedure, shortened: as §1
Radish [18] = test: Inhibition of stem growth of Raphanus sativus at 100 mg/L; type: functional; procedure, shortened: as §1

SMILES	Activity (Triticum aestivum [1])	inhibition at 100 µg/mL [2] [%]	Activity (Cucumis sativus [3])	inhibition at 100 µg/mL (Sorghum bicolor [4]) [%]	Activity (Sorghum bicolor [5])	inhibition at 100 µg/mL (Cucumis sativus [6]) [%]	Activity [7]	inhibition at 100 µg/mL (Cucumis sativus [8]) [%]	Activity (Radish [9])	inhibition at 100 µg/mL (Echinochloa crus-galli [10]) [%]	inhibition at 100 µg/mL (Radish [11]) [%]	inhibition at 100 µg/mL (Triticum aestivum [12]) [%]	inhibition at 100 µg/mL (Sorghum bicolor [13]) [%]	Activity (Aphis) [%]	Activity (Tetranychus cinnabarinus) [%]	inhibition at 100 µg/mL (Triticum aestivum [14]) [%]	inhibition at 100 µg/mL [15] [%]	Activity (Echinochloa crus-galli [16])	inhibition at 100 µg/mL (Echinochloa crus-galli [17]) [%]	inhibition at 100 µg/mL (Radish [18]) [%]
CCOC(=O)Cn1nnn(-c2ccc(Cl)cc2)c1=O	inactive	70	inactive	20	inactive	0	inactive	0	inactive	0	80	30	20	8.3	0	30	85	inactive	0	40
O=c1n(Cc2nnc(SCc3cccc(F)c3)s2)nnn1-c1ccc(Cl)cc1	inactive	0	inactive	40	inactive	30	inactive	30	inactive	70	50	70	40	0	2.9	40	40	inactive	50	50
CCCCCCCCSc1nnc(Cn2nnn(-c3ccc(Cl)cc3)c2=O)s1	inactive	0	inactive	50	inactive	0	inactive	30	inactive	0	40	0	0	0	2.9	30	40	inactive	40	0
O=c1n(Cc2nnc(SCc3ccccc3)s2)nnn1-c1ccc(Cl)cc1	inactive	50	inactive	60	inactive	60	inactive	60	inactive	70	60	60	70	5.7	2.9	60	60	inactive	60	40
Cc1ccccc1Cn1nnn(-c2ccc(Cl)cc2)c1=O	inactive	0	inactive	0	inactive	0	inactive	0	inactive	0	0	30	0	21.7	2.9	0	0	inactive	0	0
